Results as given in ChEMBL document CHEMBL1150426, “New C5-alkylated indolobenzazepinones acting as inhibitors of tubulin polymerization: cytotoxic and antitumor activities” (J Med Chem, 2008).
Activity calls are given as the source filed them. The calls are words filed in the database; no cut-off is given here.

Columns and labels:
MDA-MB-231 [1] = experiment: Induction of apoptosis in human MDA-MB-231 cells assessed as activation of caspase 7 at 0.01 to 1 uM after 24 hrs by microtitre plate fluorimeter; type: functional, cell-based
In short: (§1)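 Cells seeded 5 × 10⁴/well, then after 24 h given compound at 1, 0.1 or 0.01 µM, or 0.1% DMSO as negative control, for 24 h. Caspase-3/7 substrate in homogeneous assay buffer added; fluorescence read at 527 nm after 1 h.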

HCT-116 [2] = experiment: Induction of apoptosis in human HCT116 cells assessed as activation of caspase 3 at 0.01 to 1 uM after 24 hrs by microtitre plate fluorimeter; type: functional, cell-based; in short: as §1
K562 [3] = experiment: Cell cycle arrest in human K562 cells assessed as accumulation at G2/M phase at 0.05 uM after 16 hrs by flow cytometry; type: functional
In short: (§2)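 Exponentially growing K562 cells exposed to compound or DMSO for 6, 16 or 24 h; cell-cycle phase distribution determined by flow cytometry; data representative of three independent experiments.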

K562 [4] = experiment: Cell cycle arrest in human K562 cells assessed as accumulation at S phase at 1 uM after 24 hrs by flow cytometry; type: functional; in short: as §2
K562 [5] = experiment: Cell cycle arrest in human K562 cells assessed as accumulation at S phase at 0.5 uM after 6 hrs by flow cytometry; type: functional; in short: as §2
K562 [6] = experiment: Cell cycle arrest in human K562 cells assessed as accumulation at S phase at 0.5 uM after 16 hrs by flow cytometry; type: functional; in short: as §2
MDA-MB-231 [7] = experiment: Cell cycle arrest in human MDA-MB-231 cells assessed as accumulation at G2/M phase at 0.1 uM after 24 hrs by flow cytometry
K562 [8] = experiment: Cell cycle arrest in human K562 cells assessed as accumulation at G2/M phase at 0.05 uM after 6 hrs by flow cytometry; type: functional; in short: as §2
MDA-MB-231 [9] = experiment: Cell cycle arrest in human MDA-MB-231 cells assessed as accumulation at G2/M phase at 0.05 uM after 24 hrs by flow cytometry
K562 [10] = experiment: Cell cycle arrest in human K562 cells assessed as accumulation at G2/M phase at 1 uM after 24 hrs by flow cytometry; type: functional; conditions: in the assay text read “at 0.1 uM” for “at 1 uM”; in short: as §2
HT-29 = experiment: Antiproliferative activity against human HT29 cells after 72 hrs; type: functional, cell-based; conditions: HT-29, 72 h
In short: (§3)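 Cells were seeded at 5 × 10³ per well and cultured for 24 h. Test compound in DMSO (under 0.1%) was then added for 72 h. Resazurin was added for 2 h, and fluorescence was read at ex 560 nm / em 590 nm. IC50 was taken as the concentration giving a 50% fall in fluorescence versus untreated cells. Runs were done in triplicate.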

K562 [11] = experiment: Cell cycle arrest in human K562 cells assessed as accumulation at G2/M phase at 0.5 uM after 24 hrs by flow cytometry; type: functional; in short: as §2
K562 [12] = experiment: Cell cycle arrest in human K562 cells assessed as accumulation at G0/G1 phase at 0.05 uM after 24 hrs by flow cytometry; type: functional; in short: as §2
K562 [13] = experiment: Cell cycle arrest in human K562 cells assessed as accumulation at G0/G1 phase at 0.05 uM after 6 hrs by flow cytometry; type: functional; in short: as §2
[14] = Antitumor activity against human U87 tumor transplanted in chick chorio-allantoic membrane assessed as reduction of tumor volume at 10 uM after 4 days; type: functional, U-87MG ATCC; parameters: scale not given: the % may be the effect or the level left
In short: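 U87 glioma cells (5 × 10⁶ in 20 µL medium) grafted on chick CAM on embryonic day 10; size-matched tumors grouped on day 2. 20 µL drug at 10 µM applied locally once daily, days 3–6 of tumor growth; controls got solvent. Volume V = 4/3πr³ from length and width, six tumors per group.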

MDA-MB-231 [15] = experiment: Induction of apoptosis in human MDA-MB-231 cells assessed as activation of caspase 3 at 0.01 to 1 uM after 24 hrs by microtitre plate fluorimeter; type: functional, cell-based; in short: as §1
HCT-116 [16] = experiment: Induction of apoptosis in human HCT116 cells assessed as activation of caspase 7 at 0.01 to 1 uM after 24 hrs by microtitre plate fluorimeter; type: functional, cell-based; in short: as §1
K562 [17] = experiment: Induction of apoptosis in human K562 cells assessed as activation of caspase 7 at 0.01 to 1 uM after 24 hrs by microtitre plate fluorimeter; type: functional, cell-based; in short: as §1
B16-F10 = experiment: Antiproliferative activity against mouse B16F10 cells after 72 hrs; type: functional, cell-based; conditions: B16-F10, 72 h; in short: as §3
K562 [18] = experiment: Cell cycle arrest in human K562 cells assessed as accumulation at G0/G1 phase at 0.5 uM after 24 hrs by flow cytometry; type: functional; in short: as §2
K562 [19] = experiment: Cell cycle arrest in human K562 cells assessed as accumulation at S phase at 0.05 uM after 6 hrs by flow cytometry; type: functional; in short: as §2
KB = experiment: Cytotoxicity against human KB cells after 72 hrs; type: functional, cell-based
In short: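 KB cells in EMEM (4.5 g/L glucose, 10% FCS, 1% glutamine) seeded 5 × 10³/well, dosed after 24 h with compound in DMSO (<0.1%). 72 h exposure, then resazurin 2 h; fluorescence ex 560/em 590 nm. IC50 = 50% fluorescence decrease versus untreated; triplicate.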

HCT-116 [20] = experiment: Antiproliferative activity against human HCT116 cells after 72 hrs; type: functional, cell-based; conditions: HCT-116, 72 h; in short: as §3
K562 [21] = experiment: Cell cycle arrest in human K562 cells assessed as accumulation at S phase at 1 uM after 16 hrs by flow cytometry; type: functional; in short: as §2
MDA-MB-231 [22] = experiment: Antiproliferative activity against human MDA-MB-231 cells after 72 hrs; type: functional, cell-based; conditions: MDA-MB-231, 72 h; in short: as §3
K562 [23] = experiment: Induction of apoptosis in human K562 cells assessed as activation of caspase 3 at 0.01 to 1 uM after 24 hrs by microtitre plate fluorimeter; type: functional, cell-based; in short: as §1
K562 [24] = experiment: Cell cycle arrest in human K562 cells assessed as accumulation at S phase at 0.05 uM after 16 hrs by flow cytometry; type: functional; in short: as §2
K562 [25] = experiment: Cell cycle arrest in human K562 cells assessed as accumulation at G2/M phase at 0.5 uM after 16 hrs by flow cytometry; type: functional; in short: as §2
K562 [26] = experiment: Cell cycle arrest in human K562 cells assessed as accumulation at G2/M phase at 1 uM after 16 hrs by flow cytometry; type: functional; in short: as §2
MCF7 = experiment: Cell cycle arrest in human MCF7 cells assessed as accumulation at G2/M phase at 0.1 uM after 24 hrs by flow cytometry
MDA-MB-435 = experiment: Antiproliferative activity against human MDA-MB-435 cells after 72 hrs; type: functional, cell-based; conditions: MDA-MB-435, 72 h; in short: as §3
K562 [27] = experiment: Antiproliferative activity against human K562 cells after 72 hrs; type: functional, cell-based; conditions: K562, 72 h; in short: as §3
A549 = experiment: Antiproliferative activity against human A549 cells after 72 hrs; type: functional, cell-based; conditions: A549, 72 h; in short: as §3
K562 [28] = experiment: Cell cycle arrest in human K562 cells assessed as accumulation at G2/M phase at 0.5 uM after 6 hrs by flow cytometry; type: functional; in short: as §2
K562 [29] = experiment: Cell cycle arrest in human K562 cells assessed as accumulation at G0/G1 phase at 1 uM after 24 hrs by flow cytometry; type: functional; in short: as §2
K562 [30] = experiment: Cell cycle arrest in human K562 cells assessed as accumulation at G0/G1 phase at 0.5 uM after 16 hrs by flow cytometry; type: functional; in short: as §2
L1210 = experiment: Antiproliferative activity against mouse L1210 cells after 72 hrs; type: functional, cell-based; conditions: L1210, 72 h; in short: as §3

## CC[C@@H]1NC(=O)c2[nH]c3ccccc3c2-c2ccccc21
MDA-MB-231 [1]
  Activity: Active
HCT-116 [2]
  Activity: Active
K562 [3]
  Activity: 1.1%
K562 [4]
  Activity: 69.5%
K562 [5]
  Activity: 67.8%
K562 [6]
  Activity: 47.3%
MDA-MB-231 [7]
  Activity: 100%
K562 [8]
  Activity: 4.9%
MDA-MB-231 [9]
  Activity: 44.5%
K562 [10]
  Activity: 20.3%
HT-29
  IC50: 42 nM
K562 [11]
  Activity: 44.7%
K562 [12]
  Activity: 14.6%
K562 [13]
  Activity: 0.3%
[14]
  Activity: 76%
MDA-MB-231 [15]
  Activity: Active
HCT-116 [16]
  Activity: Active
K562 [17]
  Activity: Active
B16-F10
  IC50: 68 nM
K562 [18]
  Activity: 1.2%
K562 [19]
  Activity: 94.3%
KB
  IC50: 37 nM
HCT-116 [20]
  IC50: 42 nM
K562 [21]
  Activity: 52.8%
MDA-MB-231 [22]
  IC50: 30 nM
K562 [23]
  Activity: Active
K562 [24]
  Activity: 97.6%
K562 [25]
  Activity: 51.5%
K562 [26]
  Activity: 43.4%
MCF7
  Activity: 62.6%
MDA-MB-435
  IC50: 70 nM
K562 [27]
  IC50: 70 nM
A549
  IC50: 50 nM
K562 [28]
  Activity: 32%
K562 [29]
  Activity: 7.6%
K562 [30]
  Activity: 0.6%
L1210
  IC50: 34 nM
